Measured values taken from ChEMBL document CHEMBL1137658, “Effect of caspofungin on metabolite profiles of Aspergillus species determined by nuclear magnetic resonance spectroscopy” (2007).
The source made the active and inactive calls. No cut-off for these calls is given here.

Legend:
Aspergillus fumigatus [1] = experiment: Increase in metabolite production in Aspergillus fumigatus isolate 06-067-1639 assessed as lowest drug concentration required to increase >50% glycine betaine production after 48 hrs in presence of 2 % glucose by NMR spectroscopy; format: functional
Aspergillus flavus [2] = experiment: Increase in metabolite production in Aspergillus flavus ATCC 204304 assessed as lowest drug concentration required to increase >50% fumarate production after 48 hrs in presence of 2 % glucose by NMR spectroscopy; format: functional
Outline: (§1)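 Cultures grown in RPMI 1640-2% glucose-MOPS with drug series, 48 h. Culture media analysed by 600-MHz ¹H NMR. MEP taken from stack plots and peak integrals of resolved resonances, as lowest drug concentration suppressing nutrient use or metabolite production by ≥50%. Alternative MEP: lowest concentration raising fumarate >50%.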

Aspergillus fumigatus [3] = experiment: Inhibition of metabolite production in Aspergillus fumigatus isolate 06-067-1639 assessed as inhibition of malate and fumarate production at 2 to 4 ug/ml; format: functional
Aspergillus terreus [4] = experiment: Antifungal activity against Aspergillus terreus isolate 04-188-2548 assessed as lowest drug concentration resulting in aberrant hyphal growth after 48 hrs by broth microdilution method; format: functional
Outline: (§2)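 Caspofungin tested by modified CLSI M38-A microdilution in RPMI 1640 plus 2% glucose, l-glutamine, MOPS pH 7. Serial dilutions 0.03125 to 16 μg/ml; duplicate plates. MEC = lowest concentration giving aberrant hyphal growth on inverted-microscope examination, read at 48 h.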

Aspergillus fumigatus [5] = experiment: Inhibition of metabolite production in Aspergillus fumigatus ATCC 204305 assessed as lowest drug concentration required to inhibit 50% malate production after 48 hrs in presence of 0.2 % glucose by NMR spectroscopy; format: functional
Outline: (§3)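 A. fumigatus ATCC 204305 incubated 48 h and 72 h with caspofungin in RPMI 1640 containing 0.2% glucose instead of 2%. ¹H NMR of medium. MEP from malate peak area, taken at ≥50% reduction.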

Aspergillus nidulans [6] = experiment: Inhibition of metabolite production in Aspergillus nidulans isolate 05-326-1785 assessed as lowest drug concentration required to inhibit 50% fumarate production after 72 hrs in presence of 2 % glucose by NMR spectroscopy; format: functional
Outline: (§4)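 A. nidulans grows slowly, so spectra were recorded after 72 h incubation in RPMI 1640-2% glucose-MOPS with drug dilutions. 600-MHz ¹H NMR of culture medium. Fumarate peak integrals plotted against drug concentration. MEP = lowest concentration with ≥50% fall in fumarate.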

Aspergillus niger [7] = experiment: Antifungal activity against Aspergillus niger isolate 05-290-2479 assessed as lowest drug concentration resulting in aberrant hyphal growth after 48 hrs by broth microdilution method; format: functional; outline: as §2
Aspergillus fumigatus [8] = experiment: Inhibition of metabolite production in Aspergillus fumigatus ATCC 204305 assessed as lowest drug concentration required to inhibit 50% malate production after 72 hrs in presence of 0.2 % glucose by NMR spectroscopy; format: functional; outline: as §3
Aspergillus niger [9] = experiment: Inhibition of metabolite production in Aspergillus niger isolate 05-290-2479 assessed as lowest drug concentration required to inhibit 50% citrate production after 48 hrs in presence of 2 % glucose by NMR spectroscopy; format: functional; outline: as §1
Aspergillus fumigatus [10] = experiment: Inhibition of metabolite production in Aspergillus fumigatus ATCC 204305 assessed as lowest drug concentration required to inhibit 50% glycine betain, fumarate, malate production after 48 hrs in presence of 2 % glucose by NMR spectroscopy; format: functional; outline: as §1
Aspergillus fumigatus [11] = experiment: Inhibition of metabolite production in Aspergillus fumigatus ATCC 204305 assessed as lowest drug concentration required to inhibit 50% malate production after 72 hrs in presence of 2 % glucose by NMR spectroscopy; format: functional
Outline: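 Caspofungin dilutions with A. fumigatus ATCC 204305 in RPMI 1640-2% glucose-MOPS, incubated 72 h. ¹H NMR of medium. MEP = lowest concentration giving ≥50% fall in malate, glycine betaine or fumarate peak areas.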

Aspergillus fumigatus [12] = experiment: Antifungal activity against Aspergillus fumigatus ATCC 204305 assessed as lowest drug concentration resulting in aberrant hyphal growth after 72 hrs by broth microdilution method; format: functional
Aspergillus terreus [13] = experiment: Antifungal activity against Aspergillus terreus isolate 06-059-2428 assessed as lowest drug concentration resulting in aberrant hyphal growth after 48 hrs by broth microdilution method; format: functional; outline: as §2
Aspergillus fumigatus [14] = experiment: Inhibition of metabolite production in Aspergillus fumigatus isolate 06-067-1639 assessed as inhibition of glycine betaine production at => 1 ug/ml; format: functional, organism-based
Aspergillus flavus [15] = experiment: Antifungal activity against Aspergillus flavus ATCC 204304 assessed as lowest drug concentration resulting in aberrant hyphal growth after 48 hrs by broth microdilution method; format: functional; outline: as §2
Aspergillus fumigatus [16] = experiment: Increase in metabolite production in Aspergillus fumigatus isolate 06-067-1639 assessed as paradoxical increase in glycine betain, fumarate, succinate level at 1 ug/ml after 48 hrs; format: functional, organism-based
Aspergillus terreus [17] = experiment: Inhibition of metabolite production in Aspergillus terreus isolate 04-188-2548 assessed as lowest drug concentration required to inhibit 50% ethanol, malate production after 48 hrs in presence of 2 % glucose by NMR spectroscopy; format: functional; outline: as §1
Aspergillus flavus [18] = experiment: Antifungal activity against Aspergillus flavus isolate 05-314-1100 assessed as lowest drug concentration resulting in aberrant hyphal growth after 48 hrs by broth microdilution method; format: functional; outline: as §2
Aspergillus niger [19] = experiment: Antifungal activity against Aspergillus niger isolate 05-112-3701 assessed as lowest drug concentration resulting in aberrant hyphal growth after 48 hrs by broth microdilution method; format: functional; outline: as §2
Aspergillus terreus [20] = experiment: Inhibition of metabolite production in Aspergillus terreus isolate 06-059-2428 assessed as lowest drug concentration required to inhibit 50% ethanol production after 48 hrs in presence of 2 % glucose by NMR spectroscopy; format: functional; outline: as §1
Aspergillus flavus [21] = experiment: Increase in metabolite production in Aspergillus flavus isolate 05-314-1100 assessed as lowest drug concentration required to increase >50% fumarate production after 48 hrs in presence of 2 % glucose by NMR spectroscopy; format: functional; outline: as §1
Aspergillus nidulans [22] = experiment: Antifungal activity against Aspergillus nidulans isolate 00-202661 assessed as lowest drug concentration resulting in aberrant hyphal growth after 72 hrs by broth microdilution method; format: functional
Aspergillus nidulans [23] = experiment: Antifungal activity against Aspergillus nidulans isolate 05-326-1785 assessed as lowest drug concentration resulting in aberrant hyphal growth after 72 hrs by broth microdilution method; format: functional
Aspergillus fumigatus [24] = experiment: Inhibition of metabolite production in Aspergillus fumigatus ATCC 204305 assessed as lowest drug concentration required to inhibit 50% malate production after 48 hrs in presence of 2 % glucose by NMR spectroscopy; format: functional; outline: as §1
Aspergillus fumigatus [25] = experiment: Antifungal activity against Aspergillus fumigatus ATCC 204305 assessed as lowest drug concentration resulting in aberrant hyphal growth after 48 hrs by broth microdilution method; format: functional; outline: as §2
Aspergillus niger [26] = experiment: Inhibition of metabolite production in Aspergillus niger isolate 05-112-3701 assessed as lowest drug concentration required to inhibit 50% citrate production after 48 hrs in presence of 2 % glucose by NMR spectroscopy; format: functional; outline: as §1
Aspergillus fumigatus [27] = experiment: Increase in metabolite production in Aspergillus fumigatus ATCC 204305 assessed as paradoxical increase in glycine betaine, fumarate and succinate level at >= 0.5 ug/ml after 48 hrs
Aspergillus nidulans [28] = experiment: Inhibition of metabolite production in Aspergillus nidulans isolate 00-202661 assessed as lowest drug concentration required to inhibit 50% fumarate production after 72 hrs in presence of 2 % glucose by NMR spectroscopy; format: functional; outline: as §4
Aspergillus fumigatus [29] = experiment: Antifungal activity against Aspergillus fumigatus isolate 06-067-1639 assessed as lowest drug concentration resulting in aberrant hyphal growth after 48 hrs by broth microdilution method; format: functional; outline: as §2

CC[C@H](C)C[C@H](C)CCCCCCCCC(=O)N[C@H]1C[C@@H](O)[C@@H](NCCN)NC(=O)[C@@H]2[C@@H](O)CCN2C(=O)[C@H]([C@H](O)CCN)NC(=O)[C@H]([C@H](O)[C@@H](O)c2ccc(O)cc2)NC(=O)[C@@H]2C[C@@H](O)CN2C(=O)[C@H]([C@@H](C)O)NC1=O [CASPOFUNGIN]
Activity (Aspergillus fumigatus [1]): 1 µg/mL
Activity (Aspergillus flavus [2]): 0.03 µg/mL
inhibition (INH) (Aspergillus fumigatus [3]): 20%
Activity (Aspergillus terreus [4]): 0.03 µg/mL
Activity (Aspergillus fumigatus [5]): 0.06 µg/mL
Activity (Aspergillus nidulans [6]): 4 µg/mL
Activity (Aspergillus niger [7]): 0.5 µg/mL
Activity (Aspergillus fumigatus [8]): 0.03 µg/mL
Activity (Aspergillus niger [9]): 0.25 µg/mL
Activity (Aspergillus fumigatus [10]): 0.5 µg/mL
Activity (Aspergillus fumigatus [11]): 0.03 µg/mL
Activity (Aspergillus fumigatus [12]): 0.03 µg/mL
Activity (Aspergillus terreus [13]): 0.03 µg/mL
Activity (Aspergillus fumigatus [14]): inactive
Activity (Aspergillus flavus [15]): 0.03 µg/mL
Activity (Aspergillus fumigatus [16]): Active
Activity (Aspergillus terreus [17]): 0.5 µg/mL
Activity (Aspergillus flavus [18]): 0.03 µg/mL
Activity (Aspergillus niger [19]): 0.5 µg/mL
Activity (Aspergillus terreus [20]): 0.06 µg/mL
Activity (Aspergillus flavus [21]): 0.03 µg/mL
Activity (Aspergillus nidulans [22]): 2 µg/mL
Activity (Aspergillus nidulans [23]): 4 µg/mL
Activity (Aspergillus fumigatus [24]): 0.5 µg/mL
Activity (Aspergillus fumigatus [25]): 0.03 µg/mL
Activity (Aspergillus niger [26]): 0.5 µg/mL
Activity (Aspergillus fumigatus [27]): Active
Activity (Aspergillus nidulans [28]): 2 µg/mL
Activity (Aspergillus fumigatus [29]): 0.03 µg/mL
